Non-standard residues stand in square brackets, D forms with d. Residues, ends and D or L forms follow the SMILES beside them. pT = C[C@@H](OP(=O)(O)O)[C@H](N)C(=O)O; pS = N[C@@H](COP(=O)(O)O)C(=O)O
How the values were obtained:
arrestin-2 = conditions: doubly phosphorylated Thr419-ASN439 peptide of CB1 C-terminus; cited from earlier work
[1] = biological target: truncated human arrestin-2 mutant comprised of residues 1-382 (tr-arr2_(1-382)) (human) (UniProt P49407); assay: ITC
[2] = biological target: wild-type human arrestin-2 (wt-arr2_(1-418)) (human) (UniProt P49407); assay: ITC
[3] = biological target: T1, wt-arr2_1-418 (full-length human arrestin-2) (Homo sapiens, UniProt P49407); assay: Isothermal titration calorimetry; type: binding
Procedure, shortened: (§1)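 Untagged protein from E. coli BL21, purified by ammonium sulfate precipitation, heparin affinity and size exclusion. ITC at 283K in 10 mM NaH2PO4 pH 7.0, 100 mM NaCl: cell arrestin-2 0.01 mM, syringe test peptide 0.5 mM. 13 injections of 15 ul, 210 s apart, up to 2-fold peptide excess. Peptide dilution heats into buffer run as control. Isotherms fitted to one-site, 1:1 model.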

[4] = biological target: T2, tr-arr2_1-382 (truncated human arrestin-2 mutant) (Homo sapiens, UniProt P49407); assay: Isothermal titration calorimetry; type: binding
Procedure, shortened: as §1

[5] = biological target: T1, wt-arr2_1-418 (full-length human arrestin-2); assay: Transferred NOESY NMR of arrestin-peptide mixture, full-length arrestin-2; type: binding; conditions: 0.1 mM wt-arr2_1-418, 1 mM peptide (1:10), pH 6.9-7.1, 10°C, 600 MHz
[6] = biological target: T2, tr-arr2_1-382 (truncated human arrestin-2 mutant); assay: Transferred NOESY NMR of arrestin-peptide mixture, truncated arrestin-2; type: binding; conditions: 0.1 mM tr-arr2_1-382, 1 mM peptide (1:10), pH 6.9-7.1, 10°C, 600 MHz
[7] = ITC, 283K, 10 mM NaH2PO4 pH 7.0, 100 mM NaCl

T1 sequence (P49407 whole entry): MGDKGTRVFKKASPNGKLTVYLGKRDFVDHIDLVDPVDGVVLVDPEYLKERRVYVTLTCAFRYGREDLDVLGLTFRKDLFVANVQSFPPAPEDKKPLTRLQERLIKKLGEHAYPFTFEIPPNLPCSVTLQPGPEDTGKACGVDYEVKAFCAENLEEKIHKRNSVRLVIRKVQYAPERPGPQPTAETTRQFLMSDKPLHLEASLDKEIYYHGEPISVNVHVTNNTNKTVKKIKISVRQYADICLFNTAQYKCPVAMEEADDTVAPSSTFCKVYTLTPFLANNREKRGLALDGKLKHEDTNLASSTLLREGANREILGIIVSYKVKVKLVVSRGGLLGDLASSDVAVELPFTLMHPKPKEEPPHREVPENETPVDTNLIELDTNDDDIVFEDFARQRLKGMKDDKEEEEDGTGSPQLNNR
T2 sequence (P49407 1-382, change not shown): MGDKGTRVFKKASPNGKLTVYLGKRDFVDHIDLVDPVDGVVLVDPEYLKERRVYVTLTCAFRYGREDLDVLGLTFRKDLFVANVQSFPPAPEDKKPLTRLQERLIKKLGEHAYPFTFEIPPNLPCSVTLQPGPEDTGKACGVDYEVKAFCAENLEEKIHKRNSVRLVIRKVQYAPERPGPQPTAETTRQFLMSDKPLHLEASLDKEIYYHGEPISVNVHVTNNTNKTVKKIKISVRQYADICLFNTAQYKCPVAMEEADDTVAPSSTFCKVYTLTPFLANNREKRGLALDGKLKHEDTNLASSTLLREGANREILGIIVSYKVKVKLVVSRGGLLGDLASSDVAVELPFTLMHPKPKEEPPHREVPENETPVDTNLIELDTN
Chain of wild-type human arrestin-2 (wt-arr2_(1-418)) (human) (P49407 whole entry): as the sequence (P49407 whole entry) above
Chain of truncated human arrestin-2 mutant comprised of residues 1-382 (tr-arr2_(1-382)) (human) (P49407 1-382, change not shown): as the sequence (P49407 1-382, change not shown) above

## doubly phosphorylated version of a peptide corresponding to residues Thr419-ASN439 of the CB1 C-terminus: doubly phosphorylated peptide corresponding to residues Thr419-ASN439 of the CB1 C-terminus, responsible for desensitization
arrestin-2
  binding and bound conformation: binds to arrestin-2 and adopts helical conformations in the vicinity of the phosphorylated residues

## CB1^5P_(454-473), pentaphosphorylated peptide mimicking residues 454-473 of CB1
[1]
  Kd: 2.2 µM
[2]
  Kd: 116 µM

## CC[C@H](C)[C@H](NC(=O)[C@H](CCCCN)NC(=O)[C@@H](NC(=O)[C@@H](N)[C@@H](C)O)C(C)C)C(=O)N[C@@H](C)C(=O)N[C@@H](CCCCN)C(=O)N[C@H](C(=O)N[C@H](C(=O)N[C@@H](CCSC)C(=O)N[C@@H](COP(=O)(O)O)C(=O)N[C@H](C(=O)N[C@@H](COP(=O)(O)O)C(=O)N[C@H](C(=O)N[C@@H](CC(=O)O)C(=O)N[C@H](C(=O)N[C@@H](COP(=O)(O)O)C(=O)N[C@@H](C)C(=O)N[C@@H](CCC(=O)O)C(=O)N[C@@H](C)C(=O)N[C@@H](CC(C)C)C(=O)O)[C@@H](C)OP(=O)(O)O)[C@@H](C)O)C(C)C)[C@@H](C)OP(=O)(O)O)C(C)C [CB1^5P454-473] (H-TVKIAKV[pT]M[pS]V[pS]TD[pT][pS]AEAL-OH)
[3]
  Kd: ~116 µM
[4]
  Kd: ~2.2 µM

## TVKIAKVTMSVSTDTSAEAL [CB1_454-473]
[3]; [7]
  interaction by ITC: no indication of an interaction
[4]; [7]
  interaction by ITC: no indication of an interaction
[5]
  nOe change on addition of arrestin / interaction: no additional peaks in the nOe spectra compared to the free peptide spectrum suggesting little or no interaction
[6]
  nOe change on addition of arrestin / interaction: no additional peaks in the nOe spectra compared to the free peptide spectrum suggesting little or no interaction

From article PMC3634367 (Biochemistry, 2011)
